# Measurements pooled from the literature.
# Lines come from different studies, so protocols differ.
# Organism: Escherichia coli
SMILES,read-out,method,strain,concentration,time,quantity,result
O=C(N[C@H](CO)[C@H](O)c1ccc([N+](=O)[O-])cc1)C(Cl)Cl,microbial growth,,ATCC25922,,,MIC90,0.98 µg/mL
CSc1ccc(-c2nc3ccc(C)cc3[nH]2)cc1,microbial growth,broth dilution,ATCC25922,,,MIC,32 µg/mL
CC(C)Oc1c(NC(=O)c2ccc(NC(=O)[C@H](CC(N)=O)NC(=O)c3ccc(NC(=O)c4ccc(C#N)c(F)c4)cc3)cc2)ccc(C(=O)Nc2ccc(C(=O)O)cc2)c1O,microbial growth,,DSM1116,,,MIC,0.25 µg/mL
O=C(O)c1cn(C2CC2)c2cc(N3CCNCC3)c(F)cc2c1=O,microbial growth,broth dilution,ATCC25922,,,IC50,0.125 µg/mL
COc1cc(C=CC(=O)CC(c2ccc([N+](=O)[O-])cc2)n2ccnc2)ccc1O (stereo not drawn),microbial growth,disc diffusion,ATCC25922,500 µg/mL,,inhibition zone,10.3 mm
c1ccc2[nH]c(-c3ccncc3)nc2c1,microbial growth,broth dilution,ATCC25922,,,MIC,128 µg/mL
C#CCCCCCCCCC=CCC(O)CC(O)CO (stereo not drawn),microbial growth,broth dilution,ATCC35218,,,IC50,> 200 µg/mL
Oc1cccc(-c2nc3ccccc3[nH]2)c1,microbial growth,broth dilution,ATCC25922,,,MIC,64 µg/mL
CC1(C)SC2C(NC(=O)C(NC(=O)C3=C(O)C4(CC4)NC3=O)c3ccccc3)C(=O)N2C1C(=O)O (stereo not drawn),microbial growth,well diffusion,BW25113,200 µM,,inhibition zone,10 mm
O=c1cccccc1Sc1cccccc1=O,microbial growth,broth dilution,ATCC35218,,,MIC80,13.2 µM
NS(=O)(=O)c1ccc(-n2cc(COc3cccc4cccnc34)nn2)cc1,microbial growth,broth dilution,ATCC25922,,,IC50,880 µg/mL
O=[N+]([O-])c1ccc(-c2nc3ccccc3n2Cc2ccccc2)cc1,microbial growth,broth dilution,ATCC25922,,,MIC,64 µg/mL
CCCCCCCCCCCC(=O)Oc1c(C)c(O)c(C(=O)/C=C/c2ccccc2)c(OC)c1C,microbial killing,broth dilution,ATCC25922,,,MBC,> 5000 µg/mL
CC(C)c1ccc(O)c(=O)cc1,microbial growth,broth dilution,ATCC35218,,,MIC80,58.1 µM
Cc1ccc(C(C)C)cc1OCc1cn(-c2ccc(S(N)(=O)=O)cc2)nn1,microbial growth,broth dilution,ATCC25922,,,IC50,289 µg/mL
COc1c(N2C[C@@H]3CCCN[C@@H]3C2)c(F)cc2c(=O)c(C(=O)O)cn(C3CC3)c12,microbial growth,,ATCC25922,,,MIC90,0.06 µg/mL
N=C(N)c1ccc(OCc2ccc3ccc(COc4ccc(C(=N)N)cc4)cc3c2)cc1,microbial growth,,BW25113,,,MIC,≥ 200 µg/mL
CC(C)Oc1c(NC(=O)c2ccc(NC(=O)[C@H](CC(N)=O)NC(=O)c3ccc(CNC(=O)c4ccc(C#N)cc4)cc3)cc2)ccc(C(=O)Nc2ccc(C(=O)O)cc2)c1O,microbial growth,,DSM1116,,,MIC,> 64 µg/mL
N=C(N)c1ccc(OCCC(CCOc2ccc(C(=N)N)cc2)c2ccccc2)cc1 (stereo not drawn),microbial growth,broth dilution,ATCC25922,,,MIC,> 200 µg/mL
COc1cc(C=Cc2cc(-c3ccc(N(C)C)cc3)nc(O)n2)ccc1O,microbial growth,disc diffusion,ATCC25922,500 µg/mL,,inhibition zone,11 mm
COc1ccc(-n2cc(COc3cccc4cccnc34)nn2)cc1,microbial growth,broth dilution,ATCC25922,,,IC50,376 µg/mL
Cc1ccc2nc(-c3ccc([N+](=O)[O-])cc3)[nH]c2c1,microbial growth,broth dilution,ATCC25922,,,MIC,64 µg/mL
O=[N+]([O-])c1ccc(-n2cc(COc3cccc4cccnc34)nn2)cc1,microbial growth,broth dilution,ATCC25922,,,IC50,664 µg/mL
COc1c(C)c(OS(=O)(=O)c2ccc3ccccc3c2)c(C)c(O)c1C(=O)/C=C/c1ccccc1,microbial killing,broth dilution,ATCC25922,,,MBC,> 5000 µg/mL
CC1(C)S[C@@H]2[C@H](NC(=O)[C@H](N)c3ccccc3)C(=O)N2[C@H]1C(=O)O,microbial growth,disc diffusion,,50 µg/disc,,inhibition zone,21 mm
Fc1ccc(-n2cc(COc3cccc4cccnc34)nn2)cc1,microbial growth,broth dilution,ATCC25922,,,IC50,405 µg/mL
CC1(C)SC2C(NC(=O)C(NC(=O)C3=C(O)C(Cc4ccccc4)NC3=O)c3ccccc3)C(=O)N2C1C(=O)O (stereo not drawn),microbial growth,well diffusion,BW25113,200 µM,,inhibition zone,12 mm
O=S(=O)(Oc1cccc2cccnc12)c1ccccc1,microbial growth,broth dilution,ATCC25922,,,IC50,277 µg/mL
O=C(N/N=C/c1ccc([N+](=O)[O-])o1)c1ccc(O)cc1,microbial growth,,ATCC25922,,,MIC90,0.49 µg/mL
CCCCCCCC(=O)Oc1c(C)c(O)c(C(=O)/C=C/c2ccccc2)c(OC)c1C,microbial killing,broth dilution,ATCC25922,,,MBC,> 5000 µg/mL
N=C(N)c1ccccc1OCc1cccc(COc2ccccc2C(=N)N)c1,microbial growth,broth dilution,BW25113,,,MIC,> 200 µg/mL
C=CCCCCCCCCCCCC(O)CC(O)CO (stereo not drawn),microbial growth,broth dilution,ATCC35218,,,IC50,> 200 µg/mL
c1cncc(-c2nc3ccccc3[nH]2)c1,microbial growth,broth dilution,ATCC25922,,,MIC,64 µg/mL
Oc1ccc(-c2cc(Cl)sc2Cl)cc1O,microbial growth,,AS19,,10 h,IC50,6.1 µM
C[C@H]1COc2c(N3CCN(C)CC3)c(F)cc3c(=O)c(C(=O)O)cn1c23,microbial growth,,ATCC25922,,,MIC,0.04 µg/mL
CC1(C)SC2C(NC(=O)C(NC(=O)C3=C(O)C(Cc4ccsc4)NC3=O)c3ccccc3)C(=O)N2C1C(=O)O (stereo not drawn),microbial growth,well diffusion,BW25113,200 µM,,inhibition zone,10 mm
COc1cc(C=CC(=O)CC(c2ccc(N(C)C)cc2)n2ccnc2)ccc1O (stereo not drawn),microbial growth,disc diffusion,ATCC25922,500 µg/mL,,inhibition zone,8.67 mm
CC(C)Oc1c(NC(=O)c2ccc(NC(=O)[C@H](CC(N)=O)NC(=O)c3ccc(NC(=O)c4ccc(C#N)cc4)cc3)cc2)ccc(C(=O)Nc2ccncc2)c1O,microbial growth,,DSM1116,,,MIC,> 64 µg/mL
N=C(N)c1ccccc1OCCCCCOc1ccccc1C(=N)N,microbial growth,broth dilution,BW25113,,,MIC,> 200 µg/mL
Cc1ccc(S(=O)(=O)Oc2cc(C(C)C)ccc2C)cc1,microbial growth,broth dilution,ATCC25922,,,IC50,317 µg/mL
COc1c(C)c(OC)c2c(c1C)OC(c1ccccc1)CC2=O (stereo not drawn),microbial killing,broth dilution,ATCC25922,,,MBC,> 5000 µg/mL
N=C(N)c1cccc(OCc2ccc(COc3cccc(C(=N)N)c3)cc2)c1,microbial growth,broth dilution,ATCC25922,,,MIC,200 µg/mL
CC[C@H](C)[C@H](NC(=O)OCC1c2ccccc2-c2ccccc21)C(=O)Sc1cccccc1=O,microbial growth,broth dilution,ATCC35218,,,MIC80,> 100 µM
N=C(N)c1ccc(OCc2ccccc2COc2ccc(C(=N)N)cc2)cc1,microbial growth,broth dilution,ATCC25922,,,MIC,> 200 µg/mL
CCCCCC(=O)Oc1c(C)c(O)c(C(=O)/C=C/c2ccccc2)c(OC)c1C,microbial killing,broth dilution,ATCC25922,,,MBC,> 5000 µg/mL
